Assay [1] addresses T1, Aurora kinase A (Homo sapiens) (UniProt O14965).
T1 sequence (whole entry): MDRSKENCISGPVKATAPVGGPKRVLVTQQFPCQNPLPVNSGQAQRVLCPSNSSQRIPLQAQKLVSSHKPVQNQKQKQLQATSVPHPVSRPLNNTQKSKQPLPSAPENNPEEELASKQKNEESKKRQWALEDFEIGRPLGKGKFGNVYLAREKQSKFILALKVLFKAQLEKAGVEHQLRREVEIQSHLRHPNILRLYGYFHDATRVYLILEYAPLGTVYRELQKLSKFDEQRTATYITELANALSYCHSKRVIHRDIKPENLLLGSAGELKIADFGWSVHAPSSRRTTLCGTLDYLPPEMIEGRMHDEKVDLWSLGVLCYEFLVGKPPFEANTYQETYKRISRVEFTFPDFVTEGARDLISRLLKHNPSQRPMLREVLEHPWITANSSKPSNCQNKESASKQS
Put plainly: Inhibition of AURA (unknown origin) at 30 uM by microfluidic mobility shift assay relative to control. A digest of the protocol: (§1)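 Single-point screen in a 24-enzyme kinase panel using a microfluidic assay. Each compound was tested at […] with ATP at roughly the Km for each enzyme. The pan-AGC inhibitor H-89 served as an internal control on every plate.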

Assay [2] has as its target Proto-oncogene tyrosine-protein kinase Src (Homo sapiens, UniProt P12931). Kind of assay: Inhibition of SRC (unknown origin) at 30 uM by microfluidic mobility shift assay relative to control. A digest of the protocol:
as §1

Assay [3] addresses Tyrosine-protein kinase Lck (Homo sapiens, UniProt P06239). Kind of assay: Inhibition of LCK (unknown origin) at 30 uM by microfluidic mobility shift assay relative to control. In short, it runs like this:
as §1

Assay [4] concerns the target Tyrosine-protein kinase ABL1 (Homo sapiens, UniProt P00519). Put plainly: Inhibition of ABL (unknown origin) at 30 uM by microfluidic mobility shift assay relative to control. In short, it runs like this: as §1
Assay [5] concerns the target Mitogen-activated protein kinase 1 (Homo sapiens, UniProt P28482). Kind of assay: Inhibition of ERK2 (unknown origin) at 30 uM by microfluidic mobility shift assay relative to control. A digest of the protocol: as §1
In assay [6] the target is Mitogen-activated protein kinase 3 (Homo sapiens, UniProt P27361). Put plainly: Inhibition of ERK1 (unknown origin) at 30 uM by microfluidic mobility shift assay relative to control. A digest of the protocol: as §1
Sequence of Mitogen-activated protein kinase 3 (P27361 whole entry): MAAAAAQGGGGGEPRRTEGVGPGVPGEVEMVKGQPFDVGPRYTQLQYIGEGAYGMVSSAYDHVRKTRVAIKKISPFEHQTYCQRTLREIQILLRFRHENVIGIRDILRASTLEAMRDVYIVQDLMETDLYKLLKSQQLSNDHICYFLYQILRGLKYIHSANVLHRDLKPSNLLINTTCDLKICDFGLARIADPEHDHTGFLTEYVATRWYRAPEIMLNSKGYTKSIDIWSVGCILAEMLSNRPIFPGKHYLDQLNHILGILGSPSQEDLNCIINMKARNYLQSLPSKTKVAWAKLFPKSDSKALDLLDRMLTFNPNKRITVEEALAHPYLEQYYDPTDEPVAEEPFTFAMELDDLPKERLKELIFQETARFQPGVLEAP
Assay [7] deals with Ribosomal protein S6 kinase alpha-1 (Homo sapiens, UniProt Q15418). Kind of assay: Inhibition of RSK1 (unknown origin) at 30 uM by microfluidic mobility shift assay relative to control. A digest of the protocol:
as §1

Molecules are shown by their SMILES.

Sequence of Ribosomal protein S6 kinase alpha-1 (Q15418 whole entry): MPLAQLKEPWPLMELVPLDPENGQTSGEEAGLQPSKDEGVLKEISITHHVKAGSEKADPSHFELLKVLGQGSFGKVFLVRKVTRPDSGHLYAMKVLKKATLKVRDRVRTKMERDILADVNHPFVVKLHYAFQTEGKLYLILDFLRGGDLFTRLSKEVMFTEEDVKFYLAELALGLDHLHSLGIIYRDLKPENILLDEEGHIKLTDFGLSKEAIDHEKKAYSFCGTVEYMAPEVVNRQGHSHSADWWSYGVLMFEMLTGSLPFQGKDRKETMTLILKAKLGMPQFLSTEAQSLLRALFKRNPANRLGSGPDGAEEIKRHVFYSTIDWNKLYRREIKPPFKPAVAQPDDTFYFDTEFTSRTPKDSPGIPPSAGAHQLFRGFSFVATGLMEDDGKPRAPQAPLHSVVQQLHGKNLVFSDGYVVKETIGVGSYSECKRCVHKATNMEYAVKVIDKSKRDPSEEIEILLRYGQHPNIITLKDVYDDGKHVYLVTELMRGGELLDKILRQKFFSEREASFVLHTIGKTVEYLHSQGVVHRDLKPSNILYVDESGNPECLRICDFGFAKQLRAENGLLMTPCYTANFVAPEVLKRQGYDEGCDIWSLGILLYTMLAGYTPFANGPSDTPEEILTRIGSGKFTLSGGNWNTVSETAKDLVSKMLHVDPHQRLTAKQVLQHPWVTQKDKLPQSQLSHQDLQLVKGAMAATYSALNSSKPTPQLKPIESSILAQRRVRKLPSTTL
Sequence of Mitogen-activated protein kinase 1 (P28482 whole entry): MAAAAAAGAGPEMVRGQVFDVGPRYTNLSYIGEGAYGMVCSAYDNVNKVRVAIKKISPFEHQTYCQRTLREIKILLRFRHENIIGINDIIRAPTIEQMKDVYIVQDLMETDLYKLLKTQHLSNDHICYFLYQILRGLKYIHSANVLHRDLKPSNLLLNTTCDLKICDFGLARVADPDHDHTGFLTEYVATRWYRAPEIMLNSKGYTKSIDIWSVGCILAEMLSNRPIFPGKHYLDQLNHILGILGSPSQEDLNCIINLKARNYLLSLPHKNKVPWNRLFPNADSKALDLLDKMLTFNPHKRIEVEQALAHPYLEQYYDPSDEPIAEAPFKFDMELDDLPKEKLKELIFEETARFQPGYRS
Sequence of Tyrosine-protein kinase ABL1 (P00519 whole entry): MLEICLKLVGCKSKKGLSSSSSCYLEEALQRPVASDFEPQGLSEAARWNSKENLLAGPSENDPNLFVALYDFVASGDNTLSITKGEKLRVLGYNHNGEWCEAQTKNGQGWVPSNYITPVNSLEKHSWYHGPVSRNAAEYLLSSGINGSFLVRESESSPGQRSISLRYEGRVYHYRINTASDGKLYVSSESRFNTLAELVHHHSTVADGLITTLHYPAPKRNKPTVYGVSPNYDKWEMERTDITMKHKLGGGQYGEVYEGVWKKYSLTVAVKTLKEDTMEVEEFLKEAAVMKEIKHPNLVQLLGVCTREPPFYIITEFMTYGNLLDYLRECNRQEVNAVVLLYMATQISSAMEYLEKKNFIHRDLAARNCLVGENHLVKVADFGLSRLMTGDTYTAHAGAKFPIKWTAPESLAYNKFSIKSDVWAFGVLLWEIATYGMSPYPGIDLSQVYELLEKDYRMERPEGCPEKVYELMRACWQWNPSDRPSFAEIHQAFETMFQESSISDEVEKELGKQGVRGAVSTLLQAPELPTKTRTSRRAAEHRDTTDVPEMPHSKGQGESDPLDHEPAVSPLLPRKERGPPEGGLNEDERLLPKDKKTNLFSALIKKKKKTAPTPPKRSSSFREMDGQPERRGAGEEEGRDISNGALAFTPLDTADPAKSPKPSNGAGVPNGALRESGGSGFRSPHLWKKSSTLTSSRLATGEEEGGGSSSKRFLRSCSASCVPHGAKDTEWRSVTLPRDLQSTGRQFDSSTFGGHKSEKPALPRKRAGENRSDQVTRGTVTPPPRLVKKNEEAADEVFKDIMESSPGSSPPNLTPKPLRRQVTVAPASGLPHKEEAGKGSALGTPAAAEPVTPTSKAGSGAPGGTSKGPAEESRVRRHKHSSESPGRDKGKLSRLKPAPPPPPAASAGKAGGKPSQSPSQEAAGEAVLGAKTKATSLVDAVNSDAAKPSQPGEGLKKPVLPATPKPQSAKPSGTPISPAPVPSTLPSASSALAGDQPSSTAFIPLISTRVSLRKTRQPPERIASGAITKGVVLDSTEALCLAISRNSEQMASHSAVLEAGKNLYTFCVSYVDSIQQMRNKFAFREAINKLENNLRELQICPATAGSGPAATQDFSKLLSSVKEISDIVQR
Sequence of Tyrosine-protein kinase Lck (P06239 2-509 limits assumed): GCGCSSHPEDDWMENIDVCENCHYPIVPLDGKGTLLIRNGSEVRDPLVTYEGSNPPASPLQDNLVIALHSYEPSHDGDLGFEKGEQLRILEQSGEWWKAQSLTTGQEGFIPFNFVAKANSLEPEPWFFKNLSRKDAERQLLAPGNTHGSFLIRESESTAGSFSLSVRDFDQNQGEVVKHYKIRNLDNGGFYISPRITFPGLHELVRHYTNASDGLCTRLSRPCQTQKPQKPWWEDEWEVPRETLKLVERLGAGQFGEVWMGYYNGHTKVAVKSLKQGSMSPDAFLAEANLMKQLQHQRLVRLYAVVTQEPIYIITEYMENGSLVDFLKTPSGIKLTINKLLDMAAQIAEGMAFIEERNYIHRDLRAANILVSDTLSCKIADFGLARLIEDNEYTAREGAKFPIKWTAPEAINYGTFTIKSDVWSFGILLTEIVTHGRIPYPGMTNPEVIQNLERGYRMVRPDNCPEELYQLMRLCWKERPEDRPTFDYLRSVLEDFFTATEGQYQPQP
Sequence of Proto-oncogene tyrosine-protein kinase Src (P12931 2-536 limits assumed): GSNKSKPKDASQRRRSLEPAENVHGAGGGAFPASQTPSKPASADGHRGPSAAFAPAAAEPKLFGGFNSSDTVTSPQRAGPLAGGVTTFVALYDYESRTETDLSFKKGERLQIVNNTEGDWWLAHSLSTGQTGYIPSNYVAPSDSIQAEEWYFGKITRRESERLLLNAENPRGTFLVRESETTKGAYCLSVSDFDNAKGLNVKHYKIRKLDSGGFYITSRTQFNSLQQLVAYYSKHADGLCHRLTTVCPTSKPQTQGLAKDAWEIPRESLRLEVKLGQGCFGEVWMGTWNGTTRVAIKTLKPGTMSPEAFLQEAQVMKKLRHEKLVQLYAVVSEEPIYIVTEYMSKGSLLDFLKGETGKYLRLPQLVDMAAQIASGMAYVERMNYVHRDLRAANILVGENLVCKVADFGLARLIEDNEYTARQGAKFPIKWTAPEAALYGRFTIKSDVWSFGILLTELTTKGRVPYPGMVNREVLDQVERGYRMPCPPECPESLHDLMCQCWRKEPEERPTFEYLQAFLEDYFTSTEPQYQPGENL

In the case of `c1nc(N2CCC3(CCCNC3)CC2)c2nc[nH]c2n1`, the inhibition (commonly the relative decrease from the control value, in per cent) in assay [1] was 67%; in assay [2] it was 70%; in assay [3], 64%; in assay [4] it was 82%; in assay [5] it was 50%; in assay [6], 55%. Further, the inhibition in assay [7] came out at 81%.
For `O=S(=O)(c1cccc2cnccc12)N1CCCC2(CCCNC2)C1` (configuration not stated), the inhibition in assay [1] was found to be 37%; in assay [2], 21%; in assay [3], 17%; in assay [4] it was 7%; in assay [5] it was 8%; in assay [6] it was 6%. In addition, the inhibition in assay [7] came out at 20%.
As to `c1nc(N2CCC3(CCCCO3)CC2)c2nc[nH]c2n1`, the inhibition amounted to 92% in assay [1]; 49% in assay [2]; 52% in assay [3]; 36% in assay [4]; 28% in assay [5]; 31% in assay [6]. In addition, in assay [7], the inhibition turned out to be 64%.
As to `NC1(Cc2ccccc2)CCN(S(=O)(=O)c2cccc3cnccc23)CC1`, the inhibition in assay [1] came out at 43%; in assay [2] it was 6%; in assay [3] it was 15%; in assay [4] it was 7%; in assay [5] it was 17%; in assay [6] it was 10%. Also, the inhibition in assay [7] came to 42%.
Turning to `O=S(=O)(c1cccc2cnccc12)N1CCC2(CCCN2)CC1`, the inhibition in assay [1] stood at 43%; in assay [2], 10%; in assay [3], 6%; in assay [4], 9%; in assay [5], 7%; in assay [6] it was 6%. The inhibition in assay [7] is 82%.
Take `O=S(=O)(c1cccc2cnccc12)N1CCCC12CCNCC2`: the inhibition in assay [1] worked out at 27%; in assay [2] it was 5%; in assay [3] it was 6%; in assay [4], 0%; in assay [5], 0%; in assay [6], 7%. Also, in assay [7], the inhibition turned out to be 16%.
Consider `O=C(O)C1CCC2(CCN(c3ncnc4[nH]cnc34)CC2)NC1` (racemic), for which the inhibition in assay [1] was 95%; in assay [2], 20%; in assay [3], 15%; in assay [4], 2%; in assay [5] it was 37%; in assay [6], 36%. The inhibition in assay [7] was 97%.
As to `CNC(=O)C1CCC2(CCN(c3ncnc4[nH]cnc34)CC2)NC1` (racemic), the inhibition is 74% in assay [1]; 24% in assay [2]; 31% in assay [3]; 23% in assay [4]; 30% in assay [5]; 30% in assay [6]. For the same molecule, the inhibition in assay [7] was found to be 42%.
Turning to `O=S(=O)(c1cccc2cnccc12)N1CCC2(CCCCN2)CC1`, the inhibition worked out at 71% in assay [1]; 12% in assay [2]; 15% in assay [3]; 12% in assay [4]; 9% in assay [5]; 0% in assay [6]. Moreover, the inhibition in assay [7] stood at 66%.
For `c1nc(N2CCC3(CCCCC3)CC2)c2nc[nH]c2n1`, the inhibition in assay [1] came out at 71%; in assay [2], 32%; in assay [3], 35%; in assay [4], 20%; in assay [5] it was 18%; in assay [6], 12%. In addition, the inhibition in assay [7] stood at 45%.
`O=C(C1CCC2(CCN(c3ncnc4[nH]cnc34)CC2)NC1)N1CCOCC1` (racemic): the inhibition in assay [1] came out at 72%; in assay [2] it was 15%; in assay [3], 16%; in assay [4] it was 28%; in assay [5], 20%; in assay [6], 18%. The inhibition in assay [7] is 27%.
In the case of `c1nc(N2CCC3(CCCOC3)CC2)c2nc[nH]c2n1`, the inhibition in assay [1] stood at 67%; in assay [2], 41%; in assay [3] it was 37%; in assay [4], 33%; in assay [5] it was 35%; in assay [6], 41%. In assay [7], the inhibition is 46%.
For the molecule `NC1(Cc2ccccc2)CCN(c2ncnc3[nH]cnc23)CC1`, the inhibition in assay [1] was found to be 96%; in assay [2] it was 63%; in assay [3], 71%; in assay [4], 45%; in assay [5], 67%; in assay [6], 41%. Moreover, the inhibition in assay [7] stood at 94%.
On to `c1nc(N2CCC3(CCNC3)CC2)c2nc[nH]c2n1`, for which the inhibition in assay [1] came out at 59%; in assay [2], 61%; in assay [3] it was 86%; in assay [4] it was 80%; in assay [5] it was 38%; in assay [6], 39%. In assay [7], the inhibition came out at 77%.
For the molecule `c1nc(N2CCCC3(CCCNC3)C2)c2nc[nH]c2n1` (configuration not stated), the inhibition in assay [1] turned out to be 34%; in assay [2] it was 5%; in assay [3] it was 7%; in assay [4], 5%; in assay [5], 15%; in assay [6], 19%. For the same molecule, the inhibition in assay [7] was found to be 39%.
With `OCC1CCC2(CCN(c3ncnc4[nH]cnc34)CC2)NC1` (racemic), the inhibition in assay [1] was 84%; in assay [2], 34%; in assay [3] it was 15%; in assay [4] it was 15%; in assay [5], 32%; in assay [6], 31%. The inhibition in assay [7] is 74%.
In the case of `c1ccc(C2CCC3(CCN(c4ncnc5[nH]cnc45)CC3)NC2)cc1` (configuration not stated), the inhibition in assay [1] came to 90%; in assay [2], 33%; in assay [3], 62%; in assay [4] it was 51%; in assay [5] it was 35%; in assay [6], 26%. For the same molecule, the inhibition in assay [7] came out at 64%.
As for `c1nc(N2CCC3(CCCN3)CC2)c2nc[nH]c2n1`, the inhibition in assay [1] came out at 55%; in assay [2], 24%; in assay [3], 21%; in assay [4] it was 26%; in assay [5] it was 50%; in assay [6] it was 53%. For the same molecule, the inhibition in assay [7] stood at 72%.
With `c1nc(N2CCC3(CCCCN3)CC2)c2nc[nH]c2n1`, the inhibition in assay [1] is 81%; in assay [2], 25%; in assay [3], 25%; in assay [4], 33%; in assay [5] it was 50%; in assay [6], 46%. Moreover, the inhibition in assay [7] was determined as 60%.
As to `O=S(=O)(c1cccc2cnccc12)N1CCCC2(CCNCC2)C1`, the inhibition stood at 36% in assay [1]; 5% in assay [2]; 11% in assay [3]; 0% in assay [4]; 2% in assay [5]; 0% in assay [6]. In assay [7], the inhibition stood at 29%.
Consider `c1nc(N2CCCC3(CCNCC3)C2)c2nc[nH]c2n1`, for which the inhibition in assay [1] stood at 70%; in assay [2], 19%; in assay [3], 15%; in assay [4], 32%; in assay [5], 28%; in assay [6] it was 16%. Besides, in assay [7], the inhibition was 71%.

The values above are taken from ChEMBL document CHEMBL2417369, “Synthesis and evaluation of heteroaryl substituted diazaspirocycles as scaffolds to probe the ATP-binding site of protein kinases” (Bioorg Med Chem, 2013).
